Measured values reported in ChEMBL document CHEMBL4266009, “One Step Beyond: Design of Substrates Spanning Primed Positions of Zika Virus NS2B-NS3 Protease” (ACS Med Chem Lett, 2018).
Calls of active or inactive are those of the source. The calls are words filed in the database; no cut-off is given here. Non-standard residues stand in square brackets, D forms with d. Residues, ends and D or L forms follow the SMILES beside them. Tyr(3-NO2) = N[C@@H](Cc1ccc(O)c([N+](=O)[O-])c1)C(=O)O; 2Abz = Nc1ccccc1C(=O)O

Legend:
Zika virus [1] = test: Substrate activity at recombinant ZIKV NS3 pro domain fused NS2B protease assessed as Km in Tris-CHAPS-glycerol buffer at pH 7.4 after 30 mins
Summary of the method: (§1)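 Continuous fluorescence assay (Ex 320, Em 450 nm) in 10 mM Tris-HCl pH 7.4, 20% glycerol, 1 mM CHAPS at 37 °C; substrate (1.0×10-7 to 4×10^-5 M final) added to 1.64×10^-8 M NS2BLNNS3pro. Initial rates from linear portions, inner-filter corrected; KM and kcat from double-reciprocal Michaelis-Menten plots; triplicate, SD ≤20%.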

Zika virus [2] = test: Substrate activity at recombinant ZIKV NS3 pro domain fused NS2B protease by HPLC method
Zika virus [3] = test: Substrate activity at recombinant ZIKV NS3 pro domain fused NS2B protease at pH 7.4 after 30 mins by fluorescence assay
Summary of the method: (§2)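 pH profile: NS2BLNNS3pro 1.64×10^-8 M with substrate 2.44×10^-5 M in citrate (pH 3.0), acetate (4.0, 5.0), MES (6.0), MOPS (7.0), Tris (7.4, 10.0) or HEPES (8.0); fluorescence increase followed at 37 °C over 30 min.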

Zika virus [4] = test: Substrate activity at 6.86x10'-6M of recombinant ZIKV NS3 pro domain fused NS2B protease; conditions: in the assay text read “6.86x10'-10M” for “6.86x10'-6M”
Summary of the method: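 Limit of detection: decreasing amounts of recombinant NS2BLNNS3pro titrated against substrate at 2.44 × 10^-5 M in PBS pH 7.4, 37 °C, 30 min; fluorescence read at 450 nm (Ex 320 nm); detection limit from fluorescence increase versus enzyme concentration; triplicate.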

Zika virus [5] = test: Substrate activity at recombinant ZIKV NS3 pro domain fused NS2B protease at pH 8 to 10 after 30 mins by fluorescence assay; summary of the method: as §2
Zika virus [6] = test: Substrate activity at recombinant ZIKV NS3 pro domain fused NS2B protease assessed as ratio of Kcat to Km in Tris-CHAPS-glycerol buffer at pH 7.4 after 30 mins; summary of the method: as §1
[7] = Selectivity ratio of substrate activity at recombinant ZIKV NS3 pro domain fused NS2B protease to substrate activity at West Nile virus protease
Zika virus [8] = test: Substrate activity at recombinant ZIKV NS3 pro domain fused NS2B protease at pH 3 to 6 after 30 mins by fluorescence assay; summary of the method: as §2
Zika virus [9] = test: Substrate activity at recombinant ZIKV NS3 pro domain fused NS2B protease assessed as Kcat in Tris-CHAPS-glycerol buffer at pH 7.4 after 30 mins; summary of the method: as §1
Zika virus [10] = test: Substrate activity at recombinant ZIKV NS3 pro domain fused NS2B protease assessed as Kcat in PBS at pH 7.4 after 30 mins
Summary of the method: (§3)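 Kinetic constants determined in PBS pH 7.4 with the recombinant NS2BLNNS3pro; cleavage followed by ABZ fluorescence (Ex 320, Em 450 nm) at 37 °C; initial rates fitted and KM, kcat obtained from double-reciprocal Michaelis-Menten plots.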

Zika virus [11] = test: Substrate activity at recombinant ZIKV NS3 pro domain fused NS2B protease assessed as Km in PBS at pH 7.4 after 30 mins; summary of the method: as §3
Zika virus [12] = test: Substrate activity at recombinant ZIKV NS3 pro domain fused NS2B protease assessed as ratio of Kcat to Km in PBS at pH 7.4 after 30 mins; summary of the method: as §3
Zika virus [13] = test: Substrate activity at recombinant ZIKV NS3 pro domain fused NS2B protease at pH 7.4

With `CC(C)[C@H](NC(=O)c1ccccc1N)C(=O)N[C@@H](CCCCN)C(=O)N[C@@H](CCCCN)C(=O)N[C@@H](CCCNC(=N)N)C(=O)N[C@@H](C)C(=O)N[C@@H](C)C(=O)N[C@@H](Cc1c[nH]c2ccccc12)C(=O)N[C@@H](Cc1ccc(O)c([N+](=O)[O-])c1)C(N)=O` (H-[2Abz]VKKRAAW[Tyr(3-NO2)]-NH2) the Km (Zika virus [1]) was 1.23 µM, the Activity (Zika virus [2]) was “Active” and the Activity (Zika virus [3]) was “Active”. For the same compound, the Activity (Zika virus [4]) was “Active”, the Activity (Zika virus [5]) was “Active” and the kcat/Km (Zika virus [6]) was 1.26 ×10⁸ /M/s. The Ratio [7] was 200, the Activity (Zika virus [8]) was “inactive” and the kcat (Zika virus [9]) was 151 s⁻¹. It also gave a kcat (Zika virus [10]) of 16.3 s⁻¹, a Km (Zika virus [11]) of 6.97 µM and a kcat/Km (Zika virus [12]) of 2.32 ×10⁶ /M/s. The Activity (Zika virus [13]) was “Active”.
For `CC(C)[C@H](NC(=O)c1ccccc1N)C(=O)N[C@@H](CCCCN)C(=O)N[C@@H](CCCCN)C(=O)N[C@@H](CCCNC(=N)N)C(=O)N[C@@H](C)C(=O)N[C@@H](C)C(=O)N[C@@H](CC(=O)O)C(=O)N[C@@H](Cc1ccc(O)c([N+](=O)[O-])c1)C(N)=O` (H-[2Abz]VKKRAAD[Tyr(3-NO2)]-NH2), the Activity (Zika virus [3]) was “Active”.
For `CC(C)[C@H](NC(=O)c1ccccc1N)C(=O)N[C@@H](CCCCN)C(=O)N[C@@H](CCCCN)C(=O)N[C@@H](CCCNC(=N)N)C(=O)N[C@@H](C)C(=O)N[C@@H](C)C(=O)N[C@@H](CCC(=O)O)C(=O)N[C@@H](Cc1ccc(O)c([N+](=O)[O-])c1)C(N)=O` (H-[2Abz]VKKRAAE[Tyr(3-NO2)]-NH2), the Activity (Zika virus [3]) was “Active”.
Work on `CC(=O)N[C@H](CCCNC(=N)N)C(=O)N[C@@H](CCCCN)C(=O)N[C@@H](CCCN)C(=O)N[C@@H](CCCNC(=N)N)C(=O)Nc1ccc2c(CC(N)=O)cc(=O)oc2c1` yielded a kcat/Km (Zika virus [6]) of 1.1 ×10⁶ /M/s.
